In ChEMBL document CHEMBL1687805, “Colistin resistance in Acinetobacter baumannii is mediated by complete loss of lipopolysaccharide production” (2010):
≈ marks a conversion by molar mass, not a printed value.

Experiments:
Format in all cases: functional
Acinetobacter baumannii [1] = assay: Antibacterial activity against Acinetobacter baumannii ATCC 19606 by broth microdilution method
Outline: (§1)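 Broth microdilution MIC in cation-adjusted Mueller-Hinton broth following the CLSI protocol, read in μg/ml. Strains were kept on Mueller-Hinton agar and cultured at 37°C. 19606R was selected directly on 10 μg/ml colistin and maintained with it. The pWH1266 or pAL840 transformants of 19606R were introduced by electroporation and selected on 100 μg/ml ampicillin.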

Acinetobacter baumannii [2] = assay: Antibacterial activity against colistin-resistant Acinetobacter baumannii ATCC 19606R harboring empty plasmid pWH1266 by broth microdilution method; outline: as §1
Acinetobacter baumannii [3] = assay: Antibacterial activity against colistin-resistant Acinetobacter baumannii ATCC 19606R exhibiting complete loss of lipopolysaccharide production by broth microdilution method; outline: as §1
Acinetobacter baumannii [4] = assay: Antibacterial activity against colistin-resistant Acinetobacter baumannii ATCC 19606R harboring pAL840 plasmid encoding intact lpxA gene by broth microdilution method; outline: as §1

| Molecule | MIC (Acinetobacter baumannii [1]) [µg/mL] | MIC (Acinetobacter baumannii [2]) [µg/mL] | MIC (Acinetobacter baumannii [3]) [µg/mL] | MIC (Acinetobacter baumannii [4]) [µg/mL] |
| --- | --- | --- | --- | --- |
| CO/N=C(\C(=O)N[C@@H]1C(=O)N2C(C(=O)[O-])=C(C[N+]3(C)CCCC3)CS[C@H]12)c1csc(N)n1 | 16 (≈ 33.3 µM) | 0.125 (≈ 0.26 µM) | 0.125 (≈ 0.26 µM) | 16 (≈ 33.3 µM) |
| CC[C@H]1OC(=O)[C@H](C)[C@@H](O[C@H]2C[C@@](C)(OC)[C@@H](O)[C@H](C)O2)[C@H](C)[C@@H](O[C@@H]2O[C@H](C)C[C@H](N(C)C)[C@H]2O)[C@](C)(O)C[C@@H](C)CN(C)[C@H](C)[C@@H](O)[C@]1(C)O [AZITHROMYCIN] | 64 (≈ 85.4 µM) | 2 (≈ 2.67 µM) | 2 (≈ 2.67 µM) | 64 (≈ 85.4 µM) |
| POLYMYXIN B | 0.5 | > 128 | > 128 | 0.5 |
